Assay results published in ChEMBL document CHEMBL1137650, “An OXA-66/OXA-51-like carbapenemase and possibly an efflux pump are associated with resistance to imipenem in Acinetobacter baumannii” (2007).
≈ marks a conversion by molar mass, not a printed value.

Key:
Type in all cases: functional
Acinetobacter baumannii [1] = experiment: Antibacterial activity against imipenem-resistant Acinetobacter baumannii abh39 by broth dilution method
Outline: (§1)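 Clinical isolates were collected at three Taiwan hospitals (1993–2003) and grown in tryptic soy broth at 37°C for 18 h. MIC by broth dilution following CLSI recommendations.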

Acinetobacter baumannii [2] = experiment: Antibacterial activity against imipenem-resistant Acinetobacter baumannii abh26 by broth dilution method; outline: as §1
Acinetobacter baumannii [3] = experiment: Antibacterial activity against imipenem-resistant Acinetobacter baumannii abh11 by broth dilution method; outline: as §1
Acinetobacter baumannii [4] = experiment: Antibacterial activity against imipenem-susceptible Acinetobacter baumannii ATCC 19606 by broth dilution method; details: ATCC 19606 = CIP 70.34 = JCM 6841
Acinetobacter baumannii [5] = experiment: Antibacterial activity against imipenem-resistant Acinetobacter baumannii abh37 by broth dilution method; outline: as §1
Acinetobacter baumannii [6] = experiment: Antibacterial activity against imipenem-resistant Acinetobacter baumannii abh14 by broth dilution method; outline: as §1
Acinetobacter baumannii [7] = experiment: Antibacterial activity against imipenem-intermediate Acinetobacter baumannii ab1297 by broth dilution method
Outline: (§2)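 Clinical A. baumannii isolates collected at three Taiwanese hospitals, routinely grown in tryptic soy broth at 37°C for 18 h. MICs (μg ml⁻¹) were determined by broth dilution following CLSI recommendations, or by Etest strips following the manufacturer's instructions.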

Acinetobacter baumannii [8] = experiment: Antibacterial activity against imipenem-susceptible Acinetobacter baumannii ab1254 by broth dilution method; outline: as §1
Acinetobacter baumannii [9] = experiment: Antibacterial activity against imipenem-resistant Acinetobacter baumannii abh17 by broth dilution method; outline: as §1
Acinetobacter baumannii [10] = experiment: Antibacterial activity against imipenem-resistant Acinetobacter baumannii abh20 by broth dilution method; outline: as §1
Acinetobacter baumannii [11] = experiment: Antibacterial activity against imipenem-susceptible Acinetobacter baumannii ab4 by broth dilution method; outline: as §1
Acinetobacter baumannii [12] = experiment: Antibacterial activity against imipenem-resistant Acinetobacter baumannii abh29 by broth dilution method; outline: as §1
Acinetobacter baumannii [13] = experiment: Antibacterial activity against imipenem-resistant Acinetobacter baumannii abh13 by broth dilution method; outline: as §1
Acinetobacter baumannii [14] = experiment: Antibacterial activity against imipenem-susceptible Acinetobacter baumannii ab12 by broth dilution method; outline: as §1
Acinetobacter baumannii [15] = experiment: Antibacterial activity against imipenem-resistant Acinetobacter baumannii ab1265 by broth dilution method; outline: as §1
Acinetobacter baumannii [16] = experiment: Antibacterial activity against imipenem-resistant Acinetobacter baumannii abh9 by broth dilution method; outline: as §1
Acinetobacter baumannii [17] = experiment: Antibacterial activity against imipenem-resistant Acinetobacter baumannii ab1266 by broth dilution method; outline: as §1
Acinetobacter baumannii [18] = experiment: Antibacterial activity against imipenem-resistant Acinetobacter baumannii abh36 by broth dilution method; outline: as §1
Acinetobacter baumannii [19] = experiment: Antibacterial activity against imipenem-susceptible Acinetobacter baumannii ab8 by broth dilution method; outline: as §1
Acinetobacter baumannii [20] = experiment: Antibacterial activity against imipenem-susceptible Acinetobacter baumannii ab3 by broth dilution method; outline: as §1
Acinetobacter baumannii [21] = experiment: Antibacterial activity against imipenem-susceptible Acinetobacter baumannii ab20 by broth dilution method; outline: as §1
Acinetobacter baumannii [22] = experiment: Antibacterial activity against imipenem-susceptible Acinetobacter baumannii ab1308 by broth dilution method; outline: as §2
Acinetobacter baumannii [23] = experiment: Antibacterial activity against imipenem-susceptible Acinetobacter baumannii ab1316 by broth dilution method; outline: as §2
Acinetobacter baumannii [24] = experiment: Antibacterial activity against imipenem-resistant Acinetobacter baumannii abh18 by broth dilution method; outline: as §1
Acinetobacter baumannii [25] = experiment: Ratio of MIC for Acinetobacter baumannii ISAB ab1254(r) to MIC for Acinetobacter baumannii ISAB […] in presence of 2 ug/ml efflux pump inhibitor carbonyl cyanide m-chlorophenyl-hydrazone
Acinetobacter baumannii [26] = experiment: Antibacterial activity against imipenem-resistant Acinetobacter baumannii ISAB ab1254(r) by broth dilution method in presence of 2 ug/ml efflux pump inhibitor carbonyl cyanide m-chlorophenyl-hydrazone
Acinetobacter baumannii [27] = experiment: Antibacterial activity against imipenem-resistant Acinetobacter baumannii ISAB ab8(r) by broth dilution method
Acinetobacter baumannii [28] = experiment: Ratio of MIC for Acinetobacter baumannii ISAB ab8(r) to MIC for Acinetobacter baumannii ISAB ab8(r) in presence of 2 ug/ml efflux pump inhibitor carbonyl cyanide m-chlorophenyl-hydrazone
Acinetobacter baumannii [29] = experiment: Antibacterial activity against imipenem-resistant Acinetobacter baumannii ISAB ab8(r) by broth dilution method in presence of 2 ug/ml efflux pump inhibitor carbonyl cyanide m-chlorophenyl-hydrazone
Acinetobacter baumannii [30] = experiment: Antibacterial activity against imipenem-resistant Acinetobacter baumannii ISAB ab1254(r) by broth dilution method

Row | Molecule | MIC (Acinetobacter baumannii [1]) | MIC (Acinetobacter baumannii [2]) | MIC (Acinetobacter baumannii [3]) | MIC (Acinetobacter baumannii [5]) | MIC (Acinetobacter baumannii [6]) | MIC (Acinetobacter baumannii [7]) | MIC (Acinetobacter baumannii [8]) | MIC (Acinetobacter baumannii [9]) | MIC (Acinetobacter baumannii [10]) | MIC (Acinetobacter baumannii [11]) | MIC (Acinetobacter baumannii [12]) | MIC (Acinetobacter baumannii [13]) | MIC (Acinetobacter baumannii [14]) | MIC (Acinetobacter baumannii [15]) | MIC (Acinetobacter baumannii [16]) | MIC (Acinetobacter baumannii [17]) | MIC (Acinetobacter baumannii [18]) | MIC (Acinetobacter baumannii [19]) | MIC (Acinetobacter baumannii [20]) | MIC (Acinetobacter baumannii [21]) | also measured
1 | O=C(O)c1cn(C2CC2)c2cc(N3CCNCC3)c(F)cc2c1=O [CIPROFLOXACIN] | > 32 mg/L | > 32 mg/L | > 32 mg/L | > 32 mg/L | > 32 mg/L | > 32 mg/L | > 32 mg/L | > 32 mg/L | > 32 mg/L | 0.25 mg/L (≈ 0.754 µM) | > 32 mg/L | > 32 mg/L | 0.25 mg/L (≈ 0.754 µM) | > 32 mg/L | > 32 mg/L | > 32 mg/L | > 32 mg/L | 0.38 mg/L (≈ 1.15 µM) | 0.125 mg/L (≈ 0.377 µM) | 3 mg/L (≈ 9.05 µM) | MIC (Acinetobacter baumannii [4]): 0.75 mg/L (≈ 2.26 µM); MIC (Acinetobacter baumannii [22]): > 32 mg/L; MIC (Acinetobacter baumannii [23]): > 32 mg/L; MIC (Acinetobacter baumannii [24]): > 32 mg/L
2 | C[C@@H](O)[C@H]1C(=O)N2C(C(=O)O)=C(S[C@@H]3CN[C@H](C(=O)N(C)C)C3)[C@H](C)[C@H]12 [MEROPENEM] | 32 mg/L (≈ 83.4 µM) | 32 mg/L (≈ 83.4 µM) | > 32 mg/L | 32 mg/L (≈ 83.4 µM) | > 32 mg/L | 32 mg/L (≈ 83.4 µM) | 0.75 mg/L (≈ 1.96 µM) | 16 mg/L (≈ 41.7 µM) | 32 mg/L (≈ 83.4 µM) | 0.5 mg/L (≈ 1.3 µM) | > 32 mg/L | > 32 mg/L | 0.5 mg/L (≈ 1.3 µM) | > 32 mg/L | > 32 mg/L | > 32 mg/L | > 32 mg/L | 0.5 mg/L (≈ 1.3 µM) | 0.38 mg/L (≈ 0.991 µM) | 0.75 mg/L (≈ 1.96 µM) | fold change (FC) (Acinetobacter baumannii [25]): 2; MIC (Acinetobacter baumannii [26]): 3 mg/L; MIC (Acinetobacter baumannii [27]): 8 mg/L (≈ 20.9 µM); MIC (Acinetobacter baumannii [22]): 0.75 mg/L (≈ 1.96 µM); fold change (FC) (Acinetobacter baumannii [28]): 2; MIC (Acinetobacter baumannii [23]): 1.5 mg/L (≈ 3.91 µM); MIC (Acinetobacter baumannii [24]): 32 mg/L (≈ 83.4 µM); MIC (Acinetobacter baumannii [29]): 4 mg/L; MIC (Acinetobacter baumannii [30]): 6 mg/L (≈ 15.6 µM)
3 | CCN1CCN(C(=O)N[C@@H](C(=O)N[C@@H]2C(=O)N3[C@@H]2SC(C)(C)[C@@H]3C(=O)O)c2ccccc2)C(=O)C1=O [PIPERACILLIN] | > 256 mg/L | > 256 mg/L | > 256 mg/L | > 256 mg/L | > 256 mg/L | > 256 mg/L | > 256 mg/L | > 256 mg/L | > 256 mg/L | > 256 mg/L | > 256 mg/L | > 256 mg/L | > 256 mg/L | > 256 mg/L | > 256 mg/L | > 256 mg/L | > 256 mg/L | > 256 mg/L | > 256 mg/L | > 256 mg/L | MIC (Acinetobacter baumannii [22]): > 256 mg/L; MIC (Acinetobacter baumannii [23]): > 256 mg/L; MIC (Acinetobacter baumannii [24]): > 256 mg/L
4 | GENTAMICIN | > 256 mg/L | > 256 mg/L | > 256 mg/L | > 256 mg/L | > 256 mg/L | > 256 mg/L | > 256 mg/L | > 256 mg/L | > 256 mg/L | 256 mg/L | > 256 mg/L | > 256 mg/L | > 256 mg/L | > 256 mg/L | > 256 mg/L | > 256 mg/L | > 256 mg/L | > 256 mg/L | 256 mg/L | > 256 mg/L | MIC (Acinetobacter baumannii [22]): > 256 mg/L; MIC (Acinetobacter baumannii [23]): > 256 mg/L; MIC (Acinetobacter baumannii [24]): > 256 mg/L
